Source: ChEMBL document CHEMBL4477254, “Synthesis and biological evaluation of some novel triazole hybrids of curcumin mimics and their selective anticancer activity against breast and prostate cancer cell lines” (Bioorg Med Chem Lett, 2016)
Calls of active or inactive are those of the source. The calls are words filed in the database; no cut-off is given here.

Legend:
[1] = Elimination rate constant in liver microsomes (unknown origin) at 5 ug/ml measured up to 60 mins by UPLC analysis; assay type: ADME, Microsome
MCF7 [2] = experiment: Induction of apoptosis in human MCF7 cells assessed as viable cells at 3 uM after 24 hrs by annexin V-FITC/propidium iodide staining based flow cytometry (reference value: 82.63%); assay type: functional; settings: MCF7, 24 h, read-out: Activity
Procedure, shortened: (§1)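 Apoptosis by Annexin V-FITC/PI dual staining: MCF-7 cells treated 24 h at 3, 6 and 9 µM, then harvested, stained and acquired by flow cytometry; early apoptotic = AnnexinV+/PI−, live = AnnexinV−/PI−, necrotic = AnnexinV−/PI+.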

MCF7 [3] = experiment: Induction of apoptosis in human MCF7 cells assessed as necrotic cells at 3 uM after 24 hrs by annexin V-FITC/propidium iodide staining based flow cytometry (reference value: 4.76%); assay type: functional; procedure, shortened: as §1
MCF7 [4] = experiment: Cell cycle arrest in human MCF7 cells assessed as accumulation at G2/M phase at 3 uM after 24 hrs by propidium iodide staining based flow cytometry (reference value: 20.30%); assay type: functional
Procedure, shortened: (§2)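 Cells treated 24 h with test compound, MCF-7 at various concentrations and PC-3 at various concentrations; cells harvested, stained with propidium iodide and acquired by flow cytometry for cell cycle phase distribution.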

MCF7 [5] = experiment: Induction of morphological changes in human MCF7 cells assessed as decrease in cell number at 1 to 6 uM after 24 hrs by phase contrast microscopy; assay type: functional, cell-based
Procedure, shortened: (§3)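 Cells were exposed to a range of concentrations for 24 h. Cell number and morphology, including detachment from the surface, were assessed by phase-contrast microscopy at 10X magnification.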

MCF7 [6] = experiment: Cell cycle arrest in human MCF7 cells assessed as accumulation at G0/G1 phase at 6 uM after 24 hrs by propidium iodide staining based flow cytometry (reference value: 45.67%); assay type: functional; procedure, shortened: as §2
MCF7 [7] = experiment: Induction of apoptosis in human MCF7 cells assessed as late apoptotic cells at 6 uM after 24 hrs by annexin V-FITC/propidium iodide staining based flow cytometry (reference value: 5.25%); assay type: functional; procedure, shortened: as §1
MCF7 [8] = experiment: Induction of mitochondrial membrane depolarization in human MCF7 cells at 3 uM after 24 hrs by JC-1 staining based flow cytometry (reference value: 11%); assay type: functional
MCF7 [9] = experiment: Cell cycle arrest in human MCF7 cells assessed as increase in cells at S phase after 24 hrs by propidium iodide staining based flow cytometry; assay type: functional; procedure, shortened: as §2
MCF7 [10] = experiment: Cell cycle arrest in human MCF7 cells assessed as accumulation at S phase at 6 uM after 24 hrs by propidium iodide staining based flow cytometry (reference value: 34.03%); assay type: functional; procedure, shortened: as §2
PC-3 [11] = experiment: Cell cycle arrest in human PC3 cells assessed as accumulation at S phase at 4.8 uM after 24 hrs by propidium iodide staining based flow cytometry (reference value: 25.01%); assay type: functional; procedure, shortened: as §2
PC-3 [12] = experiment: Induction of apoptosis in human PC3 cells assessed as late apoptotic cells at 4.8 uM after 24 hrs by annexin V-FITC/propidium iodide staining based flow cytometry (reference value: 0.80%); assay type: functional
Procedure, shortened: (§4)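 MCF-7 cells exposed to 3, 6 or 9 μM and PC-3 cells to 4.8 or 8.8 μM for 24 h, then harvested and dual-stained with Annexin V-FITC/PI and read by flow cytometry. Gates: live AnnexinV⁻/PI⁻, early apoptotic AnnexinV⁺/PI⁻, necrotic AnnexinV⁻/PI⁺.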

PC-3 [13] = experiment: Induction of morphological changes in human PC3 cells assessed as cell detachment at >8.8 uM after 24 hrs by phase contrast microscopy; assay type: functional, cell-based; procedure, shortened: as §3
PC-3 [14] = experiment: Induction of apoptosis in human PC3 cells assessed as early apoptotic cells at 4.8 uM after 24 hrs by annexin V-FITC/propidium iodide staining based flow cytometry (reference value: 4.44%); assay type: functional; procedure, shortened: as §4
PC-3 [15] = experiment: Induction of morphological changes in human PC3 cells at 2.4 to 8.8 uM after 24 hrs by phase contrast microscopy; assay type: functional, cell-based; procedure, shortened: as §3
[16] = Elimination rate constant in liver microsomes (unknown origin) at 8 ug/ml measured up to 60 mins by UPLC analysis; assay type: ADME, Microsome
PC-3 [17] = experiment: Cell cycle arrest in human PC3 cells assessed as accumulation at S phase at 8.8 uM after 24 hrs by propidium iodide staining based flow cytometry (reference value: 25.01%); assay type: functional; procedure, shortened: as §2
PC-3 [18] = experiment: Inhibition of colony formation in human PC3 cells incubated for 24 hrs measured till day 7 by crystal violet staining based assay; assay type: functional, cell-based
Procedure, shortened: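 Cells were treated with a range of concentrations for 24 h. The medium was then replaced with complete medium and cells were grown for 7 days. Colonies were stained with 0.1% crystal violet.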

PC-3 [19] = experiment: Induction of apoptosis in human PC3 cells assessed as necrotic cells at 4.8 uM after 24 hrs by annexin V-FITC/propidium iodide staining based flow cytometry (reference value: 2.52%); assay type: functional; procedure, shortened: as §4
PC-3 [20] = experiment: Induction of mitochondrial membrane depolarization in human PC3 cells at 8.8 uM after 24 hrs by JC-1 staining based flow cytometry (reference value: 4.51%); assay type: functional
PC-3 [21] = experiment: Induction of apoptosis in human PC3 cells assessed as late apoptotic cells at 8.8 uM after 24 hrs by annexin V-FITC/propidium iodide staining based flow cytometry (reference value: 0.80%); assay type: functional; procedure, shortened: as §4

Which k el at 1 h, 5 ug/ml [1] does the source give for `O=C1/C(=C/c2ccccc2F)CN(Cc2cn(Cc3ccc(F)cc3)nn2)C/C1=C\c1ccccc1F` here?
Its k el at 1 h, 5 ug/ml is 0.00147 s⁻¹.

What about the viability at 3 µM (MCF7 [2]) of the same compound?
Its viability at 3 µM is 52.4%.

What about the Activity (MCF7 [3]) of the same compound?
Its Activity is 6.18%.

What about the Activity (MCF7 [4]) of the same compound?
Its Activity is 25.7%.

And the Activity (MCF7 [5])?
Its Activity is “Active”.

What about the Activity (MCF7 [6]) of the same compound?
The Activity was 11.97%.

What about the Activity (MCF7 [7]) of the same compound?
The Activity was 15.2%.

And the Activity (MCF7 [8])?
Its Activity is 66.45%.

What about the Activity (MCF7 [9]) of the same compound?
The Activity was “Dose-dependent effect”.

And the Activity (MCF7 [10])?
The Activity was 44.43%.

For `Cc1ccc(/C=C2\CN(Cc3cn(Cc4ccccc4F)nn3)C/C(=C\c3ccc(C)cc3)C2=O)cc1`, which Activity (PC-3 [11]) is on record?
Its Activity is 21.02%.

What about the Activity (PC-3 [12]) of the same compound?
Its Activity is 0.81%.

What about the Activity (PC-3 [13]) of the same compound?
Its Activity is “Active”.

And the Activity (PC-3 [14])?
Its Activity is 13.02%.

What about the Activity (PC-3 [15]) of the same compound?
Its Activity is “Active”.

What about the k el at 1 h, 8 ug/ml [16] of the same compound?
Its k el at 1 h, 8 ug/ml is 0.000733 s⁻¹.

And the Activity (PC-3 [17])?
The Activity was 23.61%.

And the inhibition (PC-3 [18])?
Its inhibition is “Dose-dependent effect”.

What about the Activity (PC-3 [19]) of the same compound?
The Activity was 0.91%.

And the Activity (PC-3 [20])?
Its Activity is 32.02%.

And the Activity (PC-3 [21])?
The Activity was 0.88%.
